These results are taken from PubChem BioAssay AID602407 (Southern Research Specialized Biocontainment Screening …, 2012).

Calls of active or inactive are those of the source.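 The calls were made as follows: active = inhibition of 30% or more at any tested concentration; inactive = the rest.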

One may read the IC50 as the concentration at which inhibition is half-maximal.

Chain of Cytosol aminopeptidase (Homo sapiens) (P28838 whole entry, looked up): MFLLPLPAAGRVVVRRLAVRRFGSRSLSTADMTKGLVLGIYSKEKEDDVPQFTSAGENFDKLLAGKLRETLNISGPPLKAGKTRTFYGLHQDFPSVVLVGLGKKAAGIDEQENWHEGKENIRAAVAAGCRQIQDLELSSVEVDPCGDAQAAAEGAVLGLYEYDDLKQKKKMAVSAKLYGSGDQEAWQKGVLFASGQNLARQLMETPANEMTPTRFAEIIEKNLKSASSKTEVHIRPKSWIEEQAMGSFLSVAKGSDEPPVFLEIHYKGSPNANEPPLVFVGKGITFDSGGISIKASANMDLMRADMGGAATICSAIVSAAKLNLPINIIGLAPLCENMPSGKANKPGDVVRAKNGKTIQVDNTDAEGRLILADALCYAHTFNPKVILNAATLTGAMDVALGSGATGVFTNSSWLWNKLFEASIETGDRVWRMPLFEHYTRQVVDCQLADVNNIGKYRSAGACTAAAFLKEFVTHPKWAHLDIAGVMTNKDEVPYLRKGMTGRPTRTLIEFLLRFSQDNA

The first test deals with Cytosol aminopeptidase (Homo sapiens) (UniProt P28838). The test can be described thus: HuM17LAP enzyme activity inhibition – biochemical, QFRET fluorogenic substrate, counter-screen for PfM17LAP inhibitor project, dose response (AID 602407). To be noted: recombinant human M17LAP, H-Leu-NHMec fluorogenic cleavage. A digest of the protocol:
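system = recombinant human M17LAP enzyme | dosing = ten twofold steps from 100 µM, 2% DMSO | times = 90 min reaction, room temperature | technique = fluorescence of released NHMec, excitation 370 nm, emission 460 nm | read-out basis = % inhibition and IC50 from constrained four-parameter fit | controls = full reaction and enzyme-free controls | replicates = triplicates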
Take `CCC(C)Oc1ccc(CC(=O)NO)cc1` (stereo not drawn): the concentration for half-maximal inhibition (IC50) is 380 nM. On to `O=C(NO)c1ccc2ccccc2c1`, for which the IC50 is 8380 nM. In the case of `CCCCOc1ccc(C(C)C(=O)NO)cc1` (stereo not drawn), the IC50 was 530 nM.

Turning to `CCCCOc1cccc(CC(=O)NO)c1`, the half-inhibitory concentration (IC50) was 2770 nM. For the molecule `CCCOc1ccc(CC(=O)NO)cc1`, the IC50 was 490 nM.

Staying with this test, now noted: recombinant human M17LAP, H-Leu-NHMec fluorogenic cleavage; at 100 µM (top of the series).
Consider `CCCCOc1ccc(CN(O)C(C)=O)cc1`, for which the inhibition result is “inactive”.

Regarding `CCCCOc1ccc(CN(O)C(=O)c2ccccc2)cc1`, the inhibition entry was “inactive”. For `CN(C)CCOc1ccc(CC(=O)O)cc1`, the inhibition result is “inactive”. On to `CCCCOc1ccc(C(C)C(=O)OC)cc1` (stereo not drawn), for which the inhibition entry was “inactive”. As to `CCCCOc1ccc(C(C)(C)C(=O)O)cc1`, the inhibition result is “inactive”. For `CCCCOc1cccc(CC(=O)OC)c1`, the inhibition entry was “inactive”. Consider `CCCCOc1ccc(C(C)(C)C(=O)NO)cc1`, for which the inhibition result is “inactive”. For the molecule `CCCOc1ccc(CC(=O)O)cc1`, the inhibition entry was “inactive”.
